Assay [1] in a line: Stimulation of ERK phosphorylation in LNCaP cells after 30 min. In kind it is functional, cell-based. The note with it: Homo sapiens, 0.5 h. In a few lines:
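LNCaP prostate cells in RPMI-1640 with 10% FBS, plated at about 60% confluency and treated 24 h later with a range of concentrations for 15 or 30 min. Cells were washed with PBS and total lysates run on 10% SDS-PAGE, blotted and probed with anti-phosphoERK. Band intensity was expressed relative to 100 nM PMA (= 100%). Approximate EC50 was read from the graph; mean ± SEM of three experiments.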

A short description of assay [2]: Inhibition of cell proliferation in WEHI231 cell line after 48 hrs. Format: functional, cell-based. The following applies: Mus musculus, WEHI231, 48 h. In a few lines:
(§1)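 WEHI-231 cells in DMEM with 10% FBS and 50 µM β-mercaptoethanol are plated at 1 × 10⁵ viable cells/mL and dosed 24 h later (final DMSO 0.1%) for 48 h. Cells are triturated to single-cell suspension and counted on a Coulter counter. Counts are given as % of the DMSO control. Mean ± SEM of three independent experiments.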

Assay [3] deals with Protein kinase C alpha type (Homo sapiens, UniProt P17252). Briefly: Displacement of [3H]PDBu from PKCalpha. In short, it runs like this: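 Competition with [3H]PDBu for binding to recombinant single isozyme PKC alpha in the presence of phosphatidylserine. ID50 is taken from a least-squares fit of a sigmoidal competition curve. Ki = ID50/(1 + L/Kd), where L is free [3H]PDBu at the ID50 and Kd is the [3H]PDBu dissociation constant. Mean ± standard error, three determinations.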

For assay [4], the system named is CHO. Briefly: Translocation of PKCdelta from cytosol to membrane in CHO cells. Format: functional, cell-based. The following applies: Cricetulus griseus. In a few lines:
(§2)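 CHO cells in F12-K with 10% FBS are transfected with GFP-tagged PKC alpha or PKC delta. Live cells are imaged by confocal microscopy with 488 nm excitation, time-lapse every 30 s. Redistribution from cytosol to plasma and internal membranes is followed before and after ligand addition at 10 or 20 µM, over up to about 120 min. Three independent experiments.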

Assay [5] relates to CHO. Briefly: Translocation of PKCalpha from cytosol to membrane in CHO cells. Format: functional, cell-based. The note with it: Cricetulus griseus. In a few lines: as §2
The subject of assay [6] is U-937. Briefly: Induction of attachment of U937 cells after 48 hrs. Format: functional, cell-based. The following applies: Homo sapiens; for EC50: U-937, 48 h. In short, it runs like this:
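U937 monocytes in RPMI-1640 with 10% FBS are plated at 1 × 10⁵ cells/mL and exposed (final DMSO 0.1%) for 48 h. Non-attached cells and attached cells (after trypsinization) are counted on a Coulter counter. Attached cells are expressed as % of total cells. Mean ± SEM of three independent experiments.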

The test system of assay [7] is CHO. Briefly: Translocation of PKC from cytosol to membrane in CHO cells. Format: functional, cell-based. The following applies: Cricetulus griseus. In a few lines:
as §2

For the next assay, the system named is LNCaP. Briefly: Stimulation of ERK phosphorylation in LNCaP cells at 10 uM after 30 min relative to PMA. Format: cell-based. The note with it: Homo sapiens. In a few lines: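 LNCaP prostate cells in RPMI-1640 with 10% FBS are plated at about 60% confluency and treated 24 h later for 15 or 30 min. Cells are PBS-washed and lysed, and lysates go through 10% SDS-PAGE and immunoblotting with anti-phosphoERK. Phospho-ERK band intensity is expressed relative to 100 nM PMA (= 100%).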

A short description of assay [8]: Inhibition of cell proliferation in WEHI231 cell line at 10 uM after 48 hrs. In kind it is functional. The following applies: Mus musculus, WEHI231, 48 h. In short, it runs like this: as §1
Assay [9] has as its system CHO. Briefly: Translocation of PKCalpha from cytosol to membrane in CHO cells at 20 uM after 120 mins. Format: functional, cell-based. The following applies: Cricetulus griseus. In a few lines: as §2
Assay [10] concerns U-937. Briefly: Reduction of PMA-induced attachment of U937 cells at 30 uM after 48 hrs. Format: functional, cell-based. The following applies: Homo sapiens.
The nature of assay [11]: Induction of IL6 secretion in WEHI231 cells at 30 uM after 6 hrs relative to 10 uM PMA. In kind it is functional, Mus musculus. The note with it: in the assay text read “10 nM PMA” for “10 uM PMA”. In short, it runs like this: (§3)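 WEHI-231 cells are grown in DMEM with 10% FBS and 50 µM β-mercaptoethanol. They are plated at 1 × 10⁵ viable cells/mL and dosed 24 h later (final DMSO 0.1%) for 6 or 24 h. IL-6 in the supernatant is measured by ELISA, one measurement per experiment. It is expressed as % of IL-6 induced by 10 nM PMA at 6 h.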

Assay [12] is described as follows: Induction of IL6 secretion in WEHI231 cells at 30 uM after 24 hrs relative to 10 uM PMA. Format: functional, Mus musculus. The following applies: in the assay text read “10 nM PMA” for “10 uM PMA”. In a few lines:
as §3

Results on eleven molecules are retold here after ChEMBL document CHEMBL1142858, “Conformationally constrained analogues of diacylglycerol (DAG). 27. Modulation of membrane translocation of protein kinase C (PKC) isozymes alpha and delta by diacylglycerol lactones (DAG-lactones) containing rigid-rod acyl groups” (J Med Chem, 2007).

Calls of active or inactive are those of the source. The rule behind the calls is not given here.

The term EC50 denotes the concentration at which the effect is half-maximal. A higher EC50 goes with a need for much substance. As usually defined, the Ki is the equilibrium dissociation constant of an inhibitor or competing ligand from its target. Higher therefore signals weaker binding. Regarding `C#Cc1ccc(C#Cc2ccc(C(=O)OCC3(CO)CC(=C(C)C)C(=O)O3)cc2)cc1` (centres undefined), the EC50 in assay [1] amounted to 400 nM; in [2] it was 3000 nM. Moreover, the affinity in assay [3] corresponds to a Ki of 5.23 nM. The result with CHO [4] and in the assay with CHO [5] was Active.
`COC(=O)COc1ccc(C#Cc2ccc(C#Cc3ccc(C#Cc4ccc(C(=O)OCC5(CO)CC(=C(C)C)C(=O)O5)cc4)cc3)cc2)cc1` (centres undefined) came in with a Ki in [3] of 127 nM.
On to `CCCCCCCCCCCCCC(=O)O[C@@H]1[C@@H](C)[C@@]2(O)[C@@H](C=C(CO)C[C@]3(O)C(=O)C(C)=C[C@@H]23)[C@@H]2C(C)(C)[C@]12OC(C)=O` [PHORBOL MYRISTATE ACETATE], for which the EC50 in assay [2] was 0.85 nM; with U-937 [6] it was 0.45 nM.
On to `CC(C)=C1CC(CO)(COC(=O)c2ccc(C#Cc3ccc(C#Cc4ccc(OCCOCCOCCOC(=O)N(CC(=O)O)CC(=O)O)cc4)cc3)cc2)OC1=O` (centres undefined), for which the result in the assay with CHO [7] was Active. In assay [3], this molecule returned a Ki of 1390 nM.
In the case of `COC(=O)COc1ccc(C#Cc2ccc(C#Cc3ccc(C(=O)OCC4(CO)CC(=C(C)C)C(=O)O4)cc3)cc2)cc1` (centres undefined), affinity in assay [3] was put at a Ki of 15.8 nM. That is a double-digit nanomolar value.
As to `COC(=O)CCCCCCCCCCCCCCCOc1ccc(C#Cc2ccc(C#Cc3ccc(C(=O)OCC4(CO)CC(=C(C)C)C(=O)O4)cc3)cc2)cc1` (centres undefined), the outcome in the assay with LNCaP was Active. Moreover, the EC50 in assay [2] worked out at 3000 nM; in the assay on U-937 [6], 1000 nM. Besides, the Ki in assay [3] came out at 52.7 nM.
In the case of `COc1ccc(C#Cc2ccc(C#Cc3ccc(C(=O)OCC4(CO)CC(=C(C)C)C(=O)O4)cc3)cc2)cc1` (centres undefined), the 50% effective concentration (EC50) in [2] was 430 nM; in the assay on U-937 [6] it was 260 nM. For the same molecule, the affinity in assay [3], expressed as Ki, was 5.88 nM.
One may read the inhibition as the change of the read-out against control, counted positive when it falls. Low values mean a weak effect, high ones a strong effect. Molecule `CC(C)=C1CC(CO)(COC(=O)c2ccc(C#Cc3ccc(C#Cc4ccc(OCCOCCOCCOC(=O)N(CC(=O)OC(C)(C)C)CC(=O)OC(C)(C)C)cc4)cc3)cc2)OC1=O` (centres undefined) showed an inhibition at 10 µM in assay [8] of 35%. Besides, in assay [3], affinity was put at a Ki of 18.3 nM. In the assay with U-937 [6], the outcome was Active.
Regarding `CC(C)=C1CC(CO)(COC(=O)c2ccc(C#Cc3ccc(C#Cc4ccc(OCCOCCOCCN(CC(=O)OC(C)(C)C)CC(=O)OC(C)(C)C)cc4)cc3)cc2)OC1=O` (centres undefined), in [3], the inhibition constant (Ki) was found to be 111 nM.
For the molecule `C#Cc1ccc(C#Cc2ccc(C#Cc3ccc(C(=O)OCC4(CO)CC(=C(C)C)C(=O)O4)cc3)cc2)cc1` (centres undefined), the result in the assay with CHO [9] and with U-937 [10] was Active. Also, the values for the 50% effective concentration (EC50) (in assay [2]; in the assay on U-937 [6]) were 400 nM and 250 nM, respectively. The Ki in assay [3] came out at 11.6 nM.
With `CCCCCCCCCC(=O)OCC1(CO)CC(=C(C)C)C(=O)O1` (centres undefined), the EC50 in assay [1] is 3000 nM. Besides, the Activity was determined as 80% in assay [11] and 25% in [12]. For the same molecule, affinity in assay [3] was put at a Ki of 15.9 nM. Also, the result in the assay with CHO [4] and with CHO [5] was Active. Moreover, the outcome in the assay on U-937 [6] was inactive.
